How the values were obtained:
HeLa = assay: In vitro cytotoxicity against HeLa S3 cell lines, treated for 3 days then uptake of neutral red dye was measured; format: functional, cell-based; conditions: Homo sapiens, 72 h
MCF7 = assay: In vitro cytotoxicity against MCF-7 cell lines, treated for 3 days then uptake of neutral red dye was measured; format: functional, cell-based; conditions: Homo sapiens, MCF7, 72 h
Mus musculus [1] = assay: Compound was tested for percentage Body weight change in vivo against MCF-7 cells implanted into Nude Mice, Dosage 50(mg/kg); format: functional, MCF7
Summary of the method: (§1)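 Female nude mice carried MCF-7 implants, with tumor growth stimulated by estradiol propionate given on the first dosing day. Mice with tumors of 25–200 mm³ were selected 20 days after transplantation (n = 5). Compound was given orally on days 0–4 and 7–11. Tumor length and width were measured on days 0, 4, 7, 11, 14 and 18. T/C is V/V0 treated over control; body weight change in %.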

Mus musculus [2] = assay: Compound was tested for percentage Body weight change in vivo against MCF-7 cells implanted into Nude Mice, Dosage 25(mg/kg); format: functional, MCF7; summary of the method: as §1
Mus musculus [3] = assay: Ratio of tumor growth rate of the drug-treated group relative to that of the control group at a dose of 25 mg/kg; format: functional; summary of the method: as §1
Mus musculus [4] = assay: Ratio of tumor growth rate of the drug-treated group relative to that of the control group at a dose of 50 mg/kg; format: functional; summary of the method: as §1
Mus musculus [5] = assay: Compound was tested for percentage Body weight change in vivo against MCF-7 cells implanted into Nude Mice, Dosage 3.1(mg/kg); format: functional, MCF7; summary of the method: as §1
Mus musculus [6] = assay: Compound was tested for percentage Body weight change in vivo against MCF-7 cells implanted into Nude Mice, Dosage 6.3(mg/kg); format: functional, MCF7; summary of the method: as §1
Mus musculus [7] = assay: Compound was tested for percentage Body weight change in vivo against MCF-7 cells implanted into Nude Mice, Dosage 12.5(mg/kg); format: functional, MCF7; summary of the method: as §1
Mus musculus [8] = assay: Ratio of tumor growth rate of the drug-treated group relative to that of the control group at a dose of 6.3 mg/kg; format: functional; summary of the method: as §1
Mus musculus [9] = assay: Ratio of tumor growth rate of the drug-treated group relative to that of the control group at a dose of 12.5 mg/kg; format: functional; summary of the method: as §1
Mus musculus [10] = assay: Ratio of tumor growth rate of the drug-treated group relative to that of the control group at a dose of 3.1 mg/kg; format: functional; summary of the method: as §1
Mus musculus [11] = assay: Compound was tested for percentage Body weight change in vivo against MCF-7 cells implanted into Nude Mice, Dosage (mg/kg); format: functional, MCF7; summary of the method: as §1
HeLa S3 (Homo sapiens) = assay: Compound was tested for in vitro Cytotoxicity against HeLa S3 cell lines which were treated for 3 days and uptake of neutral red dye was measured; conditions: HeLa S3, 72 h
Mus musculus [12] = assay: Ratio of tumor growth rate of the drug-treated group relative to that of the control group at a dosw of 6.3 mg/kg; format: functional; summary of the method: as §1
Mus musculus [13] = assay: Ratio of tumor growth rate of the drug-treated group relative to that of the control group at a dosw of 50 mg/kg; format: functional; summary of the method: as §1
Mus musculus [14] = assay: Compound was tested for percentage Body weight change in vivo against MCF-7 cells implanted into Nude Mice, Dosage 25 (mg/kg); format: functional, MCF7; summary of the method: as §1
Mus musculus [15] = assay: Ratio of tumor growth rate of the drug-treated group relative to that of the control group at a dosw of 25 mg/kg; format: functional; summary of the method: as §1
Mus musculus [16] = assay: Compound was tested for percentage Body weight change in vivo against MCF-7 cells implanted into Nude Mice, Dosage 50 (mg/kg); format: functional, MCF7; summary of the method: as §1
Mus musculus [17] = assay: Compound was tested for percentage Body weight change in vivo against MCF-7 cells implanted into Nude Mice, Dosage 63(mg/kg); format: functional, MCF7; conditions: in the assay text read “Dosage 6.3(mg/kg)” for “Dosage 63(mg/kg)”; summary of the method: as §1
Mus musculus [18] = assay: Ratio of tumor growth rate of the drug-treated group relative to that of the control group at a dosw of 63 mg/kg; format: functional; conditions: dose 6.3 mg/kg; in the assay text read “6.3 mg/kg” for “63 mg/kg”; summary of the method: as §1

| Compound | IC50 (HeLa) [µM] | IC50 (MCF7) [nM] | further results |
| --- | --- | --- | --- |
| [N-]=[N+]=Nc1c(F)c(N)c2c(=O)cc(-c3ccc(N)c(F)c3)oc2c1F | 1.2 | 460 | – |
| Nc1ccc(-c2cc(=O)c3c(N)c(F)c(C(=O)O)c(F)c3o2)cc1F | > 100 | > 10000 | – |
| C[N+](C)(C)Cc1c(F)c(N)c2c(=O)cc(-c3ccc(N)c(F)c3)oc2c1F | 32 | 3100 | – |
| Nc1ccc(-c2cc(=O)c3c(N)c(F)c(Br)c(F)c3o2)cc1F | > 100 | 160 | – |
| CCCCCCOCc1c(F)c(N)c2c(=O)cc(-c3ccc(N)c(F)c3)oc2c1F | > 100 | 7100 | – |
| CC(=O)OCc1c(F)c(N)c2c(=O)cc(-c3ccc(N)c(F)c3)oc2c1F | 4.9 | 26 | Body weight change (Mus musculus [1]): -4.5%; Body weight change (Mus musculus [2]): -5.9%; T/C min (Mus musculus [3]): 6.1%; T/C min (Mus musculus [4]): 11% |
| CS(=O)(=O)c1c(F)c(N)c2c(=O)cc(-c3ccc(N)c(F)c3)oc2c1F | > 100 | > 10000 | – |
| CCCOCc1c(F)c(N)c2c(=O)cc(-c3ccc(N)c(F)c3)oc2c1F | 78 | 1200 | – |
| Nc1ccc(-c2cc(=O)c3c(N)c(F)c(N)c(F)c3o2)cc1F | 19 | 7.7 | Body weight change (Mus musculus [5]): 5.7%; Body weight change (Mus musculus [6]): -13%; Body weight change (Mus musculus [7]): -22%; T/C min (Mus musculus [8]): 26%; T/C min (Mus musculus [9]): 18%; T/C min (Mus musculus [10]): 55% |
| CN(C)c1c(F)c(N)c2c(=O)cc(-c3ccc(N)c(F)c3)oc2c1F | > 100 | 39 | Body weight change (Mus musculus [7]): -19%; T/C min (Mus musculus [9]): 39% |
| COc1c(F)c(N)c2c(=O)cc(-c3ccc(N)c(F)c3)oc2c1F | 34 | 100 | – |
| CCC(=O)OCc1c(F)c(N)c2c(=O)cc(-c3ccc(N)c(F)c3)oc2c1F | 69 | 130 | Body weight change (Mus musculus [11]): -2.4%; T/C min (Mus musculus [3]): 79% |
| CCCCCC(=O)NCc1c(F)c(N)c2c(=O)cc(-c3ccc(N)c(F)c3)oc2c1F | – | 340 | Body weight change (Mus musculus [1]): 0%; T/C min (Mus musculus [4]): 76%; IC50 (HeLa S3 (Homo sapiens)): > 100 µM |
| CN(C)CC(=O)OCc1c(F)c(N)c2c(=O)cc(-c3ccc(N)c(F)c3)oc2c1F | 9.2 | 26 | Body weight change (Mus musculus [1]): -11%; Body weight change (Mus musculus [6]): -4.8%; Body weight change (Mus musculus [2]): -9%; T/C min (Mus musculus [12]): 68%; T/C min (Mus musculus [3]): 4%; T/C min (Mus musculus [4]): 1% |
| CCc1c(F)c(N)c2c(=O)cc(-c3ccc(N)c(F)c3)oc2c1F | > 100 | 130 | – |
| CCCCCCCCCCCCCCCCCC(=O)OCc1c(F)c(N)c2c(=O)cc(-c3ccc(N)c(F)c3)oc2c1F | > 100 | > 10000 | Body weight change (Mus musculus [2]): -4.8%; T/C min (Mus musculus [3]): 20% |
| CCCCCC(=O)OCc1c(F)c(N)c2c(=O)cc(-c3ccc(N)c(F)c3)oc2c1F | 34 | 160 | Body weight change (Mus musculus [6]): -5.9%; Body weight change (Mus musculus [2]): -7.9%; Body weight change (Mus musculus [7]): -8.4%; T/C min (Mus musculus [8]): 27%; T/C min (Mus musculus [9]): 7.9%; T/C min (Mus musculus [3]): 0.8% |
| CN(C)CCOCc1c(F)c(N)c2c(=O)cc(-c3ccc(N)c(F)c3)oc2c1F | 4.6 | > 10000 | Body weight change (Mus musculus [1]): -7.9%; T/C min (Mus musculus [13]): 57% |

| Compound | IC50 (HeLa) [µM] | IC50 (MCF7) [nM] | further results |
| --- | --- | --- | --- |
| Nc1ccc(-c2cc(=O)c3c(N)c(F)cc(F)c3o2)cc1F | > 100 | 40 | Body weight change (Mus musculus [14]): -7.4%; T/C min (Mus musculus [3]): 11% |
| Nc1ccc(-c2cc(=O)c3c(N)c(F)c(Cl)c(F)c3o2)cc1F | > 100 | 210 | – |
| Nc1ccc(-c2cc(=O)c3c(N)c(F)c(CO)c(F)c3o2)cc1F | 24 | 62 | Body weight change (Mus musculus [1]): -6.7%; Body weight change (Mus musculus [2]): -4%; T/C min (Mus musculus [3]): 17%; T/C min (Mus musculus [4]): 1.6% |
| Nc1ccc(-c2cc(=O)c3c(N)c(F)c(O)c(F)c3o2)cc1F | > 100 | > 10000 | – |
| C[S+]([O-])c1c(F)c(N)c2c(=O)cc(-c3ccc(N)c(F)c3)oc2c1F (stereo not given) | > 100 | 2500 | – |
| CCCCc1c(F)c(N)c2c(=O)cc(-c3ccc(N)c(F)c3)oc2c1F | > 100 | 8800 | – |
| CN(C)CCC(=O)OCc1c(F)c(N)c2c(=O)cc(-c3ccc(N)c(F)c3)oc2c1F | 11 | 19 | Body weight change (Mus musculus [2]): -12%; T/C min (Mus musculus [15]): 4.1% |
| CN(C)Cc1c(F)c(N)c2c(=O)cc(-c3ccc(N)c(F)c3)oc2c1F | 8.9 | 72 | Body weight change (Mus musculus [2]): -17%; T/C min (Mus musculus [15]): 16% |
| CN(C)CCOc1c(F)c(N)c2c(=O)cc(-c3ccc(N)c(F)c3)oc2c1F | 1.5 | 1400 | – |
| Cc1c(F)c(N)c2c(=O)cc(-c3ccc(N)c(F)c3)oc2c1F [AMINOFLAVONE] | > 100 | 13 | Body weight change (Mus musculus [6]): -8.7%; Body weight change (Mus musculus [7]): -11%; T/C min (Mus musculus [8]): 55%; T/C min (Mus musculus [9]): 11% |
| COCc1c(F)c(N)c2c(=O)cc(-c3ccc(N)c(F)c3)oc2c1F | > 100 | 46 | Body weight change (Mus musculus [1]): 0%; T/C min (Mus musculus [13]): 89% |
| CSc1c(F)c(N)c2c(=O)cc(-c3ccc(N)c(F)c3)oc2c1F | > 100 | 190 | – |
| NCc1c(F)c(N)c2c(=O)cc(-c3ccc(N)c(F)c3)oc2c1F | 8.8 | 26 | Body weight change (Mus musculus [16]): -11%; Body weight change (Mus musculus [17]): -5.8%; Body weight change (Mus musculus [2]): -8.5%; T/C min (Mus musculus [13]): 1.1%; T/C min (Mus musculus [3]): 11%; T/C min (Mus musculus [18]): 60% |
| CCCCCCc1c(F)c(N)c2c(=O)cc(-c3ccc(N)c(F)c3)oc2c1F | 21 | > 10000 | – |
| CN(C)CCCOCc1c(F)c(N)c2c(=O)cc(-c3ccc(N)c(F)c3)oc2c1F | 12 | > 10000 | – |
| CCOC(=O)c1c(F)c(N)c2c(=O)cc(-c3ccc(N)c(F)c3)oc2c1F | > 100 | 1400 | – |
| CN(C)CCCC(=O)OCc1c(F)c(N)c2c(=O)cc(-c3ccc(N)c(F)c3)oc2c1F | 4.5 | 29 | Body weight change (Mus musculus [2]): -8.4%; T/C min (Mus musculus [15]): 15% |
| CCCCCCCCCC(=O)OCc1c(F)c(N)c2c(=O)cc(-c3ccc(N)c(F)c3)oc2c1F | > 100 | 100 | Body weight change (Mus musculus [2]): -5%; T/C min (Mus musculus [3]): 13% |

From ChEMBL document CHEMBL1131243, “Structure-activity relationships of the 7-substituents of 5,4'-diamino-6,8,3'-trifluoroflavone, a potent antitumor agent” (J Med Chem, 1998)
